D1 mod: D1 CRE-luciferase signal change, two-sided – cell-based, HEK293 D1, dopamine EC30, D1 allosteric modulator project, primary screen; 58,000 compounds, 5.9% hits; B-score at 10 µM; dopamine EC30 potentiation; actives deviate in either direction; D(1A) dopamine receptor (Homo sapiens), P21728;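 active = luminescence count or its row- and column-corrected plate score outside the 99.7% band of the plate's sample wells, on either side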
RORa activator: activators of orphan receptor RORA, primary screen, cell-based, luminescence | AID 560, 2006 | 65,000 compounds, 1.5% hits | activation, % at 10 µM | CHO-K1 Gal4-RORA LBD luciferase reporter; percent increase over mock-subtracted basal signal | Nuclear receptor ROR-alpha (Homo sapiens), P35398;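 active = activation above the mean of all tested compounds plus 3 SD, cut at about 49% in these data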
mHtt clearance: clearance of mutant huntingtin inclusions, primary screen, imaging, HeLa Exon1htt(103Q)mCFP, confocal imaging. aggregate imaging; zero = plate's median compound well. inhibition, % at 1.5 µM. 47,000 compounds, 0.42% hits;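 active = inhibition of aggregate fluorescence above about 70%, also judged a hit by eye on the cell image, limit read from the data, passing the limit was not always enough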;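 note: cells exposed to compound for three days before fixation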
M1 antag: antagonists of rat M1 muscarinic receptor; CHO-M1 cells, Fluo-4 calcium, ACh EC80 antagonist mode; active compounds read low; B-score at 10 µM; 64,000 compounds, 3.4% hits; AID 628, 2007;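 active = calcium fluorescence response, raw or row-and-column corrected B-score, differing from the plate sample mean either way at a set confidence level, mostly lower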
Target sequence (P08482 whole entry, looked up): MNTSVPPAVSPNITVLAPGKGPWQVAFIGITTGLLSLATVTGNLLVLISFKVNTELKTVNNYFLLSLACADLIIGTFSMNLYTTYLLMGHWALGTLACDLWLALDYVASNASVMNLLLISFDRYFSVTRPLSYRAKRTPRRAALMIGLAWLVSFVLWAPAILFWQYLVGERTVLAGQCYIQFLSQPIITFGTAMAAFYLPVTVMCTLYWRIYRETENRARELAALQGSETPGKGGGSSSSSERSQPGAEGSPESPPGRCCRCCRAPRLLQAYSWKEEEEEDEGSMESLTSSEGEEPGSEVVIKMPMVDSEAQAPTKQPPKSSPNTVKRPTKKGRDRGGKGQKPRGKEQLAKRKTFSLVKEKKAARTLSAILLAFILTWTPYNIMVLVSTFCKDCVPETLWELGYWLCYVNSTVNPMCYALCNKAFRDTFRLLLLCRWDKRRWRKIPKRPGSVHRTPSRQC
M1 ag: M1 muscarinic receptor agonists, primary screen, CHO-M1 cells, Fluo-4 calcium, agonist mode. Fluo-4 calcium fluorescence; active compounds read high. AID 626, 2007. 64,000 compounds, 3% hits. B-score at 10 µM;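 active = fluorescence rise, raw or as B-score row- and column-corrected plate score, outside the 99.7% band of its plate's samples, either direction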
SF-1 act: activators of human SF-1, primary screen, cell-based, CHO-K1, Gal4-SF-1 LBD, luciferase luminescence; Steroidogenic factor 1 (Homo sapiens), Q13285; 65,000 compounds, 1.9% hits; AID 522, 2006; CHO-K1 Gal4-SF-1 LBD luciferase reporter; % increase over DMSO SF-1-specific signal; activation, % at 10 µM;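 active = activation above the mean activation of all tested compounds plus 3 SD, cut at about 50% in these data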
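Material: CHO-K1 cells with Gal4–hSF-1 LBD chimera plus Gal4-driven luciferase / Input: 4,000 CHO-K1 cells per well / Incubation: compound exposure 20 h at 37 °C / Signal: luminescence read 15 min after SteadyLite luciferase reagent, after room-temperature equilibration / Read-out: percent activation versus DMSO / Benchmarks: DMSO negative control and −SF1 background wells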
D1 mod confirm: D1 receptor positive allosteric modulators, retest, confirmation, cell-based, HEK293 D1, CRE-luciferase, duplicate; shares compounds with D1 mod; dopamine EC30 potentiation; active compounds read high; luminescence at 10 µM; 2,200 compounds, 88% hits;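 active = luminescence in either of two replicates above the same-plate mean plus 3 SD of the low-dose dopamine control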
D1 ag no DA: D1 receptor agonism without dopamine, confirmation, mechanism study for D1 allosteric modulator project, cell-based, HEK293 D1, CRE-luciferase, secondary assay 1; luminescence at 10 µM; 1,900 compounds, 0.8% hits; shares compounds with D1 mod; luminescence, no dopamine; active compounds read high; AID 646, 2007; in the data active = luminescence above about 3900
Isoprot counter: counter-screen for D1 modulators: isoproterenol response in HEK293 cells. shares compounds with D1 mod. HEK293 D1 CRE-luciferase, isoproterenol EC30 counter-screen. calls only at 10 µM. 2,200 compounds, 63% hits. AID 647;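 active = luminescence in either replicate above plate mean of wells with a partly effective reference agonist dose plus 3 SD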;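 note: isoproterenol raises cAMP through native beta-adrenoceptor Gs so signal bypasses D1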
A number is an active result; – = inactive; · = not tested or not shown; + = active, no number. Most compounds without a hit are left out; they make up all but 11% or so of the library.

SMILES | D1 mod | RORa activator | mHtt clearance | M1 antag | M1 ag | SF-1 act | D1 mod confirm | D1 ag no DA | Isoprot counter
CNc1nc(C)c(C#N)c(-c2ccccc2)c1C(C)=O | 5.8 | – | – | – | – | – | 12136 | – | –
c1ccc2[nH]c(CN3CCN(c4ncnc5c4oc4ccccc45)CC3)nc2c1 | 9.59 | – | – | – | – | – | 14816 | · | +
C=CCOC(=O)C1=C(C)Nc2nc3ccccc3n2C1c1ccncc1 (stereo unspecified) | – | – | – | – | – | – | · | · | ·
N#Cc1c(N)nc2c(c1-c1ccccc1)CCCC2 | · | – | · | – | – | – | · | · | ·
CCOC(=O)c1nn(-c2ccccc2)c(=O)c2c(N)scc12 | 6.3 | – | – | – | – | – | 16104 | – | +
CCCCN(CCCNC(=O)C1CCN(S(=O)(=O)CC)CC1)c1ccccc1 | – | – | – | – | – | – | · | · | ·
CSc1nc2c(cnn2-c2ccc(C)c(C)c2)c(=O)[nH]1 | – | – | · | – | – | – | · | · | ·
CCOC(=O)C1(Cc2ccc(O)cc2)NC(c2ccco2)C2C(=O)N(c3ccccc3F)C(=O)C21 (stereo unspecified) | – | – | · | – | – | – | · | · | ·
COc1cccc(-c2nnc(-c3ccc(C(F)(F)F)cc3)o2)c1OC | · | · | – | · | · | · | · | · | ·
O=C(O)CCCC(=O)Nc1ccccc1Br | 7.16 | – | – | – | – | – | – | · | –
NS(=O)(=O)c1ccc(CCNC2CC(=O)N(CCc3ccccc3)C2=O)cc1 (stereo unspecified) | 2.3 | – | – | – | – | – | – | – | –
C/C(N)=C(/C#N)C(=O)CSc1nnc(SCc2ccc(Cl)cc2)s1 | 6.7 | – | · | – | – | – | 6760 | – | –
Cc1cc(-c2ccccc2)c2c3c(cn2n1)c(=O)n(C)c(=O)n3C | – | – | – | – | – | – | · | · | ·
NC(=O)c1cc(-c2ccccc2)nc(Oc2ccccc2)n1 | 8.86 | – | · | – | – | – | 10904 | · | +
O=C(CSC1=NCCN1)C1COc2ccccc2O1 (stereo unspecified) | – | – | · | – | – | – | · | · | ·
COc1cccc(C(c2nnnn2CCc2ccccc2)N2CCN(c3ccccc3)CC2)c1OC (stereo unspecified) | – | – | – | – | – | – | · | · | ·
COC(=O)CN(c1ccccn1)S(=O)(=O)c1ccccc1 | 5.23 | – | – | – | – | – | – | – | –
COc1cc2c(cc1OC)C1=C(C#N)CCC(=O)N1CC2 | 13.1 | – | · | – | – | – | 16416 | – | +
O/N=C(\c1ccc(Cl)cc1)c1cc2ccccc2o1 | · | – | – | – | – | – | · | · | ·
COc1nccc(Nc2ccccc2)c1C#N | 6.6 | – | · | – | – | – | 14732 | · | +
O=C(NCc1cccs1)c1cc(-c2ccccc2)on1 | – | – | · | – | – | – | · | · | ·
Cc1c(C(=O)NCCSCc2c(Cl)cccc2Cl)cccc1[N+](=O)[O-] | · | · | – | · | · | · | · | · | ·
CCC(C)(C)n1nnnc1C(c1ccc2ncccc2c1)N1CCN2CCCC2C1 (stereo unspecified) | – | – | – | – | – | – | · | · | ·
FC(F)Sc1nnc(-c2cccs2)n1-c1ccccc1 | 6.9 | – | – | – | – | – | 13848 | – | +
Cc1ccc2c(c1)-c1c(ssc1=S)C(C)(C)N2C(=O)CSc1nncn1C | 3.8 | – | · | – | – | – | 11288 | – | –
